# Assays:
# [1] = target: T1, DNA topoisomerase 1 (Homo sapiens) (UniProt P11387); assay: Inhibition of human topoisomerase 1 mediated DNA cleavage assessed as effective drug concentration causing 10% YepG plasmid cleavage relative to camptothecin
# T1 sequence (whole entry): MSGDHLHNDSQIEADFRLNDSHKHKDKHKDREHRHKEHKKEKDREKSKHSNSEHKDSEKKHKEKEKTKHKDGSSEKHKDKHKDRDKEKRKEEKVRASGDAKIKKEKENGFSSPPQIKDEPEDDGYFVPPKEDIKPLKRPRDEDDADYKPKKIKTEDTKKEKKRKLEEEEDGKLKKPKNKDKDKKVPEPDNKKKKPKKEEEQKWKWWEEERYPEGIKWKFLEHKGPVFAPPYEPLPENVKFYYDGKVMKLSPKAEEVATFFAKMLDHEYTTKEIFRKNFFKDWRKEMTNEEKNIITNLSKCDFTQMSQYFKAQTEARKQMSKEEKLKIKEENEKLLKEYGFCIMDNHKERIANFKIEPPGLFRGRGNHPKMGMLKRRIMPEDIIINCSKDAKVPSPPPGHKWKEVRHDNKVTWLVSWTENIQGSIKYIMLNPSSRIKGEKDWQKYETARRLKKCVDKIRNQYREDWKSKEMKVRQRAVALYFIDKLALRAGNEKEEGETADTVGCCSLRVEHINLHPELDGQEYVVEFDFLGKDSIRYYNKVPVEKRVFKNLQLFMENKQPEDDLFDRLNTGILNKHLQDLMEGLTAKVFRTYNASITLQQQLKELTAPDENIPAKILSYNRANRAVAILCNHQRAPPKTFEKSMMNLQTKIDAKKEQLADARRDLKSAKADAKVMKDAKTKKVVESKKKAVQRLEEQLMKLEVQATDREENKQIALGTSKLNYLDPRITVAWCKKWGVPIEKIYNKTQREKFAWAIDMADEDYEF
# Summary of the method: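 Stopped with SDS and proteinase K, 1 h at 37 °C. Alkali-denatured with NaOH/EDTA/sucrose/bromophenol blue, then run on neutral agarose gel.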
# [2] = Cytotoxicity against human RPMI8402 cells after MTT assay; format: functional, cell-based; settings: RPMI 8402
# Summary of the method: (§1)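 Suspension cultures at 37 °C, 5% CO2, in RPMI with 10% heat-inactivated FBS, 2 mM L-glutamine, penicillin and streptomycin. Continuous 4-day exposure to a range of drug concentrations, then MTT read-out to give IC50. Drug-free control included. At least two runs, six replicate wells each.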
# [3] = Cytotoxicity against camptothecin-resistant human CPT-K5 cells after MTT assay; format: functional, cell-based; summary of the method: as §1
# P388 = assay: Cytotoxicity against mouse P388 cells after MTT assay; format: functional, cell-based; summary of the method: as §1
# [4] = Cytotoxicity against camptothecin-resistant and TOP1 deficient mouse P388/CPT45 cells after MTT assay; format: functional, cell-based; settings: P388CPT45; summary of the method: as §1
# [5] = Cytotoxicity against human KB3-1 cells after MTT assay; format: functional, cell-based; settings: KB 3-1
# Summary of the method: (§2)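 IC50 after continuous 4-day exposure to varying drug concentrations, with MTT read at the end of day 4. A drug-free control was included. At least two runs, each in six replicate wells.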
# [6] = Cytotoxicity against multidrug resistant human KBV-1 cells overexpressing MDR1 after MTT assay; format: functional, cell-based; settings: KB-V1; summary of the method: as §2
# [7] = Cytotoxicity against multidrug resistant human KBH5.0 cells overexpressing BCRP after MTT assay; format: functional, cell-based; settings: KBH5.0 cell; summary of the method: as §2
# MDA-MB-435 (human) [8] = assay: Antitumor activity against human MDA-MB-435 cells xenografted in NCR/NU NU mouse assessed as tumor volume measured on day 7 initially dosed at 2 mg/kg, ip qd x 5/week for 2 weeks and was gradually increased to 6 mg/kg x 5/week schedule
# MDA-MB-435 (human) [9] = assay: Antitumor activity against human MDA-MB-435 cells xenografted in NCR/NU NU mouse assessed as tumor volume measured on day 42 initially dosed at 2 mg/kg, ip qd x 5/week for 2 weeks and was gradually increased to 6 mg/kg x 5/week schedule
# MDA-MB-435 (human) [10] = assay: Antitumor activity against human MDA-MB-435 cells xenografted in NCR/NU NU mouse assessed as tumor volume measured on day 49 initially dosed at 2 mg/kg, ip qd x 5/week for 2 weeks and was gradually increased to 6 mg/kg x 5/week schedule
# MDA-MB-435 (human) [11] = assay: Antitumor activity against human MDA-MB-435 cells xenografted in NCR/NU NU mouse assessed as tumor volume measured on day 14 initially dosed at 2 mg/kg, ip qd x 5/week for 2 weeks and was gradually increased to 6 mg/kg x 5/week schedule
# MDA-MB-435 (human) [12] = assay: Antitumor activity against human MDA-MB-435 cells xenografted in NCR/NU NU mouse assessed as tumor volume measured on day 21 initially dosed at 2 mg/kg, ip qd x 5/week for 2 weeks and was gradually increased to 6 mg/kg x 5/week schedule
# MDA-MB-435 (human) [13] = assay: Antitumor activity against human MDA-MB-435 cells xenografted in NCR/NU NU mouse assessed as tumor volume measured on day 28 initially dosed at 2 mg/kg, ip qd x 5/week for 2 weeks and was gradually increased to 6 mg/kg x 5/week schedule
# MDA-MB-435 (human) [14] = assay: Antitumor activity against human MDA-MB-435 cells xenografted in NCR/NU NU mouse assessed as tumor volume measured on day 35 initially dosed at 2 mg/kg, ip qd x 5/week for 2 weeks and was gradually increased to 6 mg/kg x 5/week schedule
# MDA-MB-435 (human) [15] = assay: Antitumor activity against human MDA-MB-435 cells xenografted in NCR/NU NU mouse assessed as tumor volume measured on day 7 initially dosed at 5 mg/kg, ip qd x 5/week for 2 weeks and was gradually increased to 6 mg/kg x 5/week for 2 weeks and adjusted to 6 mg/kg qd x 3/week for 1 week schedule
# MDA-MB-435 (human) [16] = assay: Antitumor activity against human MDA-MB-435 cells xenografted in NCR/NU NU mouse assessed as tumor volume measured on day 14 initially dosed at 5 mg/kg, ip qd x 5/week for 2 weeks and was gradually increased to 6 mg/kg x 5/week for 2 weeks and adjusted to 6 mg/kg qd x 3/week for 1 week schedule
# MDA-MB-435 (human) [17] = assay: Antitumor activity against human MDA-MB-435 cells xenografted in NCR/NU NU mouse assessed as tumor volume measured on day 21 initially dosed at 5 mg/kg, ip qd x 5/week for 2 weeks and was gradually increased to 6 mg/kg x 5/week for 2 weeks and adjusted to 6 mg/kg qd x 3/week for 1 week schedule
# MDA-MB-435 (human) [18] = assay: Antitumor activity against human MDA-MB-435 cells xenografted in NCR/NU NU mouse assessed as tumor volume measured on day 28 initially dosed at 5 mg/kg, ip qd x 5/week for 2 weeks and was gradually increased to 6 mg/kg x 5/week for 2 weeks and adjusted to 6 mg/kg qd x 3/week for 1 week schedule
# MDA-MB-435 (human) [19] = assay: Antitumor activity against human MDA-MB-435 cells xenografted in NCR/NU NU mouse assessed as tumor volume measured on day 35 initially dosed at 5 mg/kg, ip qd x 5/week for 2 weeks and was gradually increased to 6 mg/kg x 5/week for 2 weeks and adjusted to 6 mg/kg qd x 3/week for 1 week schedule
# MDA-MB-435 (human) [20] = assay: Antitumor activity against human MDA-MB-435 cells xenografted in NCR/NU NU mouse assessed as tumor volume measured on day 42 initially dosed at 5 mg/kg, ip qd x 5/week for 2 weeks and was gradually increased to 6 mg/kg x 5/week for 2 weeks and adjusted to 6 mg/kg qd x 3/week for 1 week schedule
# MDA-MB-435 (human) [21] = assay: Antitumor activity against human MDA-MB-435 cells xenografted in NCR/NU NU mouse assessed as tumor volume measured on day 49 initially dosed at 5 mg/kg, ip qd x 5/week for 2 weeks and was gradually increased to 6 mg/kg x 5/week for 2 weeks and adjusted to 6 mg/kg qd x 3/week for 1 week schedule
# [22] = in the assay text read “relative to topotecan” for “relative to camptothecin”
Compound,"Activity [1, 22]",IC50 [2],IC50 [3],IC50 (P388),IC50 [4],IC50 [5],IC50 [6],IC50 [7],Activity (MDA-MB-435 (human) [8]),Activity (MDA-MB-435 (human) [9]),Activity (MDA-MB-435 (human) [10]),Activity (MDA-MB-435 (human) [11]),Activity (MDA-MB-435 (human) [12]),Activity (MDA-MB-435 (human) [13]),Activity (MDA-MB-435 (human) [14]),further results
COc1cc2c(=O)n(CCN(CC#N)C(C)C)c3c4cc5c(cc4ncc3c2cc1OC)OCO5,< 0.2,2 nM,1300 nM,2 nM,60 nM,6 nM,43 nM,9 nM,–,–,–,–,–,–,–,Activity (MDA-MB-435 (human) [15]): 142 mm3; Activity (MDA-MB-435 (human) [16]): 175 mm3; Activity (MDA-MB-435 (human) [17]): 213 mm3; Activity (MDA-MB-435 (human) [18]): 220 mm3; Activity (MDA-MB-435 (human) [19]): 250 mm3; Activity (MDA-MB-435 (human) [20]): 286 mm3; Activity (MDA-MB-435 (human) [21]): 314 mm3
C#CCN(CC)CCn1c(=O)c2cc(OC)c(OC)cc2c2cnc3cc4c(cc3c21)OCO4,> 10,17 nM,> 10000 nM,35 nM,2300 nM,70 nM,100 nM,110 nM,115 mm3,349 mm3,488 mm3,106 mm3,170 mm3,204 mm3,331 mm3,–
CC[C@@]1(O)C(=O)OCc2c1cc1n(c2=O)Cc2cc3ccccc3nc2-1 [CAMPTOTHECIN],–,6 nM,> 10000 nM,–,> 10000 nM,–,–,–,–,–,–,–,–,–,–,–
COc1cc2c(=O)n(CCN(CC(F)(F)F)C(C)C)c3c4cc5c(cc4ncc3c2cc1OC)OCO5,> 10,1900 nM,> 10000 nM,1100 nM,> 10000 nM,1000 nM,4400 nM,1100 nM,–,–,–,–,–,–,–,–
COc1cc2c(=O)n(CCN(C)CC#N)c3c4cc5c(cc4ncc3c2cc1OC)OCO5,< 0.2,4 nM,980 nM,3 nM,220 nM,5 nM,43 nM,27 nM,149 mm3,669 mm3,919 mm3,222 mm3,370 mm3,392 mm3,528 mm3,–
CCOc1cc2c(=O)n(CCN(C)C)c3c4cc5c(cc4ncc3c2cc1OCC)OCO5,–,150 nM,140 nM,15 nM,13 nM,70 nM,190 nM,100 nM,–,–,–,–,–,–,–,Activity [1]: > 10
CC[C@@]1(O)C(=O)OCc2c1cc1n(c2=O)Cc2cc3c(CN(C)C)c(O)ccc3nc2-1 [TOPOTECAN],1,21 nM,> 10000 nM,–,> 10000 nM,40 nM,–,440 nM,–,–,–,–,–,–,–,–

# Second part, led by results:
"Activity [1, 22]",Compound,IC50 [2],IC50 [3],IC50 (P388),IC50 [4],IC50 [5],IC50 [6],IC50 [7],Activity (MDA-MB-435 (human) [8]),Activity (MDA-MB-435 (human) [9]),Activity (MDA-MB-435 (human) [10]),Activity (MDA-MB-435 (human) [11]),Activity (MDA-MB-435 (human) [12]),Activity (MDA-MB-435 (human) [13]),Activity (MDA-MB-435 (human) [14]),further results
> 10,C#CCN(CCn1c(=O)c2cc(OC)c(OC)cc2c2cnc3cc4c(cc3c21)OCO4)C(C)C,65 nM,> 10000 nM,80 nM,3700 nM,100 nM,430 nM,70 nM,99 mm3,310 mm3,357 mm3,112 mm3,165 mm3,170 mm3,234 mm3,–
< 0.2,CCN(CC#N)CCn1c(=O)c2cc(OC)c(OC)cc2c2cnc3cc4c(cc3c21)OCO4,1 nM,670 nM,1 nM,130 nM,4 nM,34 nM,7 nM,100 mm3,361 mm3,435 mm3,156 mm3,178 mm3,202 mm3,293 mm3,–
> 10,CCN(CCn1c(=O)c2cc(OC)c(OC)cc2c2cnc3cc4c(cc3c21)OCO4)CC(F)(F)F,700 nM,> 10000 nM,610 nM,> 10000 nM,650 nM,2900 nM,750 nM,127 mm3,543 mm3,718 mm3,176 mm3,268 mm3,310 mm3,435 mm3,–
> 10,COc1cc2c(=O)n(CCN(C)CC(F)(F)F)c3c4cc5c(cc4ncc3c2cc1OC)OCO5,250 nM,> 10000 nM,250 nM,> 10000 nM,410 nM,1000 nM,630 nM,–,–,–,–,–,–,–,–

# — ChEMBL document CHEMBL1142488, “Synthesis of N-substituted 5-[2-(N-alkylamino)ethyl]dibenzo[c,h][1,6]naphthyridines as novel topoisomerase I-targeting antitumor agents” (Bioorg Med Chem, 2008)
